Data: ChEMBL document CHEMBL1811853, “Design and evaluation of 3-aminopyrazolopyridinone kinase inhibitors inspired by the natural product indirubin” (Bioorg Med Chem, 2011)

How the values were obtained:
[1] = biological target: MAP kinase-activated protein kinase 2 (Homo sapiens, UniProt P49137); assay: Inhibition of MAPKAPK2 at 30 uM by microfluidic mobility shift assay
Procedure, shortened: (§1)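 Single-concentration screen, singlicate, 30 uM final (diluted from 1 mM DMSO solutions), fluorescently tagged peptide substrate appropriate to each kinase, ATP at apparent Km for each protein. Phosphorylated and unphosphorylated peptides separated electrophoretically; conversion is the phosphorylated peak area over the sum of both peaks. No-inhibitor and no-ATP controls; H89 reference on each plate.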

[2] = biological target: T1, Aurora kinase A (Homo sapiens) (UniProt O14965); assay: Inhibition of AurA at 30 uM by microfluidic mobility shift assay; procedure, shortened: as §1
T1 sequence (whole entry): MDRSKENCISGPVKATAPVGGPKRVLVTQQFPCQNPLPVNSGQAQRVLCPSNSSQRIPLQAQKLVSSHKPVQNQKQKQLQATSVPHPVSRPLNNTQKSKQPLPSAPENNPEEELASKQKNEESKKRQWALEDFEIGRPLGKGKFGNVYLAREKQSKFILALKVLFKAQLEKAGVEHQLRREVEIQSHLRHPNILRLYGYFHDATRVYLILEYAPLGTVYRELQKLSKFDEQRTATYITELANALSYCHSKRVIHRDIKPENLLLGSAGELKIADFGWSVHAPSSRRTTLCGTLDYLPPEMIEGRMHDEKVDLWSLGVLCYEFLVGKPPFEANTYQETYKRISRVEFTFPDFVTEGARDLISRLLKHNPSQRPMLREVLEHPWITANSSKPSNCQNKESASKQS

[3] = biological target: Ribosomal protein S6 kinase alpha-1 (Homo sapiens) (UniProt Q15418); assay: Inhibition of RSK1 at 30 uM by microfluidic mobility shift assay; procedure, shortened: as §1
[4] = biological target: T2, MAP kinase-activated protein kinase 5 (Homo sapiens) (UniProt Q8IW41); assay: Inhibition of PRAK1 at 30 uM by microfluidic mobility shift assay; procedure, shortened: as §1
T2 sequence (whole entry): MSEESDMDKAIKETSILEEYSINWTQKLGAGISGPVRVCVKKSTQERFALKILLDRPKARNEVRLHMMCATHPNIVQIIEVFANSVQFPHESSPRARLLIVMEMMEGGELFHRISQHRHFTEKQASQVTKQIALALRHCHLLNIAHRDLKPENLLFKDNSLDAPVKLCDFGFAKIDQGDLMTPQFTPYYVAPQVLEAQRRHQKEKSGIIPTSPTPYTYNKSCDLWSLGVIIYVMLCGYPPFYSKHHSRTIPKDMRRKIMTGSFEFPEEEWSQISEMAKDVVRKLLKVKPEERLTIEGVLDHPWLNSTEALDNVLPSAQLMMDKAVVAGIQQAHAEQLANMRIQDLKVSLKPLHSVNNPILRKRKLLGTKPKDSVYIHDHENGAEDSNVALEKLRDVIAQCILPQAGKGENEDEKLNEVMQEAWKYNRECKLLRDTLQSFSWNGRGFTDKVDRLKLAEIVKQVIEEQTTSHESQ

[5] = biological target: Mitogen-activated protein kinase 3 (Homo sapiens) (UniProt P27361); assay: Inhibition of ERK1 at 30 uM by microfluidic mobility shift assay; procedure, shortened: as §1
[6] = biological target: T3, Serine/threonine-protein kinase D2 (Homo sapiens) (UniProt Q9BZL6); assay: Inhibition of PKD2 at 30 uM by microfluidic mobility shift assay; procedure, shortened: as §1
T3 sequence (whole entry): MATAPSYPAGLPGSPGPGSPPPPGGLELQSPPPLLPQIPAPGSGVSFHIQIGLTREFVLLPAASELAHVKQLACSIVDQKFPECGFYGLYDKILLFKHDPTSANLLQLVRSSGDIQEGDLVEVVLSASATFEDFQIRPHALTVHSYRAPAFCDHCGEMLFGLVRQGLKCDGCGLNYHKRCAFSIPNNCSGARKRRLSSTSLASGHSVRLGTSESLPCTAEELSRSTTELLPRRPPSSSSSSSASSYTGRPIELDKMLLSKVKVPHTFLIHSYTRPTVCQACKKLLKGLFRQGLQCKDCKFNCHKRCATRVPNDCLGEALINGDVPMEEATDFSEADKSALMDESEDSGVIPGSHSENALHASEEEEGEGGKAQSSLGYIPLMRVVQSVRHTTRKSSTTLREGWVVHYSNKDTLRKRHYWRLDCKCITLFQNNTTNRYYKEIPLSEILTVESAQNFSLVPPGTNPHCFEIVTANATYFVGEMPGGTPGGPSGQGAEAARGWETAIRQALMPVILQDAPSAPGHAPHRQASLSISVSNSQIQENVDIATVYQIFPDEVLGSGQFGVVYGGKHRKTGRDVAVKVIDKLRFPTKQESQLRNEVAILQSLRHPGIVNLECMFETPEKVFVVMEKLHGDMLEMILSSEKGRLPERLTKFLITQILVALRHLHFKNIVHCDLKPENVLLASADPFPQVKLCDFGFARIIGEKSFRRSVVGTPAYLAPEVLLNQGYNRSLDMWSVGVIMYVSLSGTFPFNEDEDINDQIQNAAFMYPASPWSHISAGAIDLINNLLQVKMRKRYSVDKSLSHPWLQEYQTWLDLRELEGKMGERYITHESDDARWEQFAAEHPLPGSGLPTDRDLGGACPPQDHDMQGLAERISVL

[7] = biological target: T4, Serine/threonine-protein kinase Chk1 (Homo sapiens) (UniProt O14757); assay: Inhibition of CHK1 at 30 uM by microfluidic mobility shift assay; procedure, shortened: as §1
T4 sequence (whole entry): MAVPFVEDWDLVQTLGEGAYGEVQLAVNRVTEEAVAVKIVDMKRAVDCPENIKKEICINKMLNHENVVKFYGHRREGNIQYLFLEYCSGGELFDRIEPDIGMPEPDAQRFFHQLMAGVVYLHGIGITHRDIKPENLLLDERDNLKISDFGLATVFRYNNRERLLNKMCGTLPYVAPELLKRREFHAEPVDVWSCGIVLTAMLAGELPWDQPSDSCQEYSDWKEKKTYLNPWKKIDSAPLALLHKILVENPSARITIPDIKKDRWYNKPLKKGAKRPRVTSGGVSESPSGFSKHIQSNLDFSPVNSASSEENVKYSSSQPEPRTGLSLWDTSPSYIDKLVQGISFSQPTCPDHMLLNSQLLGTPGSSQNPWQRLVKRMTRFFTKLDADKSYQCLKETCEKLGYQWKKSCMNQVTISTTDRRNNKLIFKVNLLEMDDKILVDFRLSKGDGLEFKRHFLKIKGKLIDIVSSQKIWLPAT

[8] = biological target: Tyrosine-protein kinase ABL1 (Homo sapiens, UniProt P00519); assay: Inhibition of ABL at 30 uM by microfluidic mobility shift assay; procedure, shortened: as §1
[9] = biological target: Tyrosine-protein kinase Fyn (Homo sapiens, UniProt P06241); assay: Inhibition of FYN at 30 uM by microfluidic mobility shift assay; procedure, shortened: as §1
[10] = biological target: Tyrosine-protein kinase Lyn (Homo sapiens, UniProt P07948); assay: Inhibition of LYN at 30 uM by microfluidic mobility shift assay; procedure, shortened: as §1
[11] = biological target: Serine/threonine-protein kinase Chk2 (Homo sapiens, UniProt O96017); assay: Inhibition of CHK2 at 30 uM by microfluidic mobility shift assay; procedure, shortened: as §1
[12] = biological target: Tyrosine-protein kinase Lck (Homo sapiens, UniProt P06239); assay: Inhibition of LCK at 30 uM by microfluidic mobility shift assay; procedure, shortened: as §1
[13] = biological target: Proto-oncogene tyrosine-protein kinase Src (Homo sapiens, UniProt P12931); assay: Inhibition of SRC at 30 uM by microfluidic mobility shift assay; procedure, shortened: as §1
[14] = biological target: Glycogen synthase kinase-3 beta (Homo sapiens) (UniProt P49841); assay: Inhibition of GSK3B at 30 uM by microfluidic mobility shift assay; procedure, shortened: as §1
[15] = biological target: Mitogen-activated protein kinase 1 (Homo sapiens) (UniProt P28482); assay: Inhibition of ERK2 at 30 uM by microfluidic mobility shift assay; procedure, shortened: as §1
[16] = Inhibition of PKA at 30 uM by microfluidic mobility shift assay; procedure, shortened: as §1
[17] = biological target: RAC-beta serine/threonine-protein kinase (Homo sapiens) (UniProt P31751); assay: Inhibition of AKT2 at 30 uM by microfluidic mobility shift assay; procedure, shortened: as §1
[18] = biological target: Insulin receptor (Homo sapiens) (UniProt P06213); assay: Inhibition of INSR at 30 uM by microfluidic mobility shift assay; procedure, shortened: as §1
[19] = biological target: Mitogen-activated protein kinase 14 (Homo sapiens, UniProt Q16539); assay: Inhibition of p38alpha at 30 uM by microfluidic mobility shift assay; procedure, shortened: as §1
[20] = biological target: RAC-alpha serine/threonine-protein kinase (Homo sapiens) (UniProt P31749); assay: Inhibition of AKT1 at 30 uM by microfluidic mobility shift assay; procedure, shortened: as §1
[21] = biological target: Ribosomal protein S6 kinase alpha-5 (Homo sapiens) (UniProt O75582); assay: Inhibition of MSK1 at 30 uM by microfluidic mobility shift assay; procedure, shortened: as §1
Chain of Ribosomal protein S6 kinase alpha-5 (Homo sapiens) (O75582 whole entry, looked up): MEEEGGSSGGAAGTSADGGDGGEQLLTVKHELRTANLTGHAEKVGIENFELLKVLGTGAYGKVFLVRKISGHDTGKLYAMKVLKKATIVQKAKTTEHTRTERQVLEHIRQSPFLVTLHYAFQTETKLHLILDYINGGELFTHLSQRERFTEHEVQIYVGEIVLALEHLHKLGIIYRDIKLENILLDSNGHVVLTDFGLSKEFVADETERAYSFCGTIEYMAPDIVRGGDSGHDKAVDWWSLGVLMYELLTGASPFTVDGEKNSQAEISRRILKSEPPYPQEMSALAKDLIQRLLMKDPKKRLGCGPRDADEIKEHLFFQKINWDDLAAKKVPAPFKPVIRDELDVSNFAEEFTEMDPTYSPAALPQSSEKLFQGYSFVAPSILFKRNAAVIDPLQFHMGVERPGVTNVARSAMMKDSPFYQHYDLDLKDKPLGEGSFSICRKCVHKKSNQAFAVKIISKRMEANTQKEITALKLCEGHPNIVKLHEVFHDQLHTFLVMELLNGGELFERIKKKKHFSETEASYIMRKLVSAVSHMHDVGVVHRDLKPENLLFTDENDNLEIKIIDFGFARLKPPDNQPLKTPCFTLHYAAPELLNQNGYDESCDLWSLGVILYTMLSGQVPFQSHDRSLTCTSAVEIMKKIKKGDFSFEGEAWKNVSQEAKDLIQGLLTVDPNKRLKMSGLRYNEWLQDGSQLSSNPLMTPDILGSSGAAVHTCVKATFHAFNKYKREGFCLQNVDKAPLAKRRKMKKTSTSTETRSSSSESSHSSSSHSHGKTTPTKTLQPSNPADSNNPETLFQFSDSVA

Chain of RAC-beta serine/threonine-protein kinase (Homo sapiens) (P31751 whole entry): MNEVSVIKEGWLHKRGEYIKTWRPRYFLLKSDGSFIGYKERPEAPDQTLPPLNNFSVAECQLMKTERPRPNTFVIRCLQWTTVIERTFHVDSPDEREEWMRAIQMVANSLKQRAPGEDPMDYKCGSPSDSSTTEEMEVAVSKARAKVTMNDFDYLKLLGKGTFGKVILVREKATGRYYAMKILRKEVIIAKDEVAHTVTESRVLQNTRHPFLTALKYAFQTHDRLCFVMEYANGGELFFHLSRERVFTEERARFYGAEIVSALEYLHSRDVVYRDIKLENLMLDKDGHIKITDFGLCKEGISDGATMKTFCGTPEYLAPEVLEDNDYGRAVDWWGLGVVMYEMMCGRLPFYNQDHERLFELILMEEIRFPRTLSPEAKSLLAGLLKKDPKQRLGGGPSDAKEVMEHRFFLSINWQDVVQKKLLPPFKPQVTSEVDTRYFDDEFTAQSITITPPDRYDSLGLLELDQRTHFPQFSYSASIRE
Chain of Ribosomal protein S6 kinase alpha-1 (Homo sapiens) (Q15418 whole entry): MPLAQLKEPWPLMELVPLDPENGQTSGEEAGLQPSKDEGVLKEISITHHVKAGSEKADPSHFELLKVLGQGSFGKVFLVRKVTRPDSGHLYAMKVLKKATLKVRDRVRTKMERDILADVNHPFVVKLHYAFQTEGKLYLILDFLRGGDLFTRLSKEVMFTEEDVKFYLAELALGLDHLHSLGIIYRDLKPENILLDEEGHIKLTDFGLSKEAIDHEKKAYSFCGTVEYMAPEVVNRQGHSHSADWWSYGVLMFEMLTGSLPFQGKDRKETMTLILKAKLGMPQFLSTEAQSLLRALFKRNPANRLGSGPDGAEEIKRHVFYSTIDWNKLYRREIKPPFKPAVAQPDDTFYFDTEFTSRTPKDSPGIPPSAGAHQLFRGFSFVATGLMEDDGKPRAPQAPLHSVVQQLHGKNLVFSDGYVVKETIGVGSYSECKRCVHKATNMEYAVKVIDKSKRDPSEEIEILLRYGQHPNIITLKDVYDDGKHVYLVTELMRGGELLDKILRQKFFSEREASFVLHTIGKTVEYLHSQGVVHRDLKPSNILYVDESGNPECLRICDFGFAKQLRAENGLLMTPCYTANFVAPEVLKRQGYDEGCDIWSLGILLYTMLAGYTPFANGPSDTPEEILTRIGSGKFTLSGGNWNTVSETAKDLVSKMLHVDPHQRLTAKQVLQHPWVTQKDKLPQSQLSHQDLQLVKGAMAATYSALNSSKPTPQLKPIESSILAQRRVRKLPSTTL
Chain of Insulin receptor (Homo sapiens) (P06213 28-758 limits assumed): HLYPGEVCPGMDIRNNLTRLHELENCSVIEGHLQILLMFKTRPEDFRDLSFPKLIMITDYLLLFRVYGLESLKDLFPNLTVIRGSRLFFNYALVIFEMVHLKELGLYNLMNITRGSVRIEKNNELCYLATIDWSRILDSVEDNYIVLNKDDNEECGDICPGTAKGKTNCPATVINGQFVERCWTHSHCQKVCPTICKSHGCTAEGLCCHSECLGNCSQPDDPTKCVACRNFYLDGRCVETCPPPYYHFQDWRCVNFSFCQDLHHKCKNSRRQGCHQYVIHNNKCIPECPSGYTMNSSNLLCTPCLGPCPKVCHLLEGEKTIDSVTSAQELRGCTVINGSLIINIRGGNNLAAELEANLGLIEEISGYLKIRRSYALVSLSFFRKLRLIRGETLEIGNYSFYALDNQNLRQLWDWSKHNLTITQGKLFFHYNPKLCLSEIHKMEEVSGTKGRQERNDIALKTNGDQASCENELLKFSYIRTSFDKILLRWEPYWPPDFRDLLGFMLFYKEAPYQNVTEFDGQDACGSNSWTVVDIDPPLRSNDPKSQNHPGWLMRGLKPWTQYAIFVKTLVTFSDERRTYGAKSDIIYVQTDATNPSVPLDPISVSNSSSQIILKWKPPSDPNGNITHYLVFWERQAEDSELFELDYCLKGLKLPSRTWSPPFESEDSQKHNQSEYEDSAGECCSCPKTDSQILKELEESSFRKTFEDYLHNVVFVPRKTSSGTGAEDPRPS
Chain of Insulin receptor (Homo sapiens) (P06213 763-1382 limits assumed): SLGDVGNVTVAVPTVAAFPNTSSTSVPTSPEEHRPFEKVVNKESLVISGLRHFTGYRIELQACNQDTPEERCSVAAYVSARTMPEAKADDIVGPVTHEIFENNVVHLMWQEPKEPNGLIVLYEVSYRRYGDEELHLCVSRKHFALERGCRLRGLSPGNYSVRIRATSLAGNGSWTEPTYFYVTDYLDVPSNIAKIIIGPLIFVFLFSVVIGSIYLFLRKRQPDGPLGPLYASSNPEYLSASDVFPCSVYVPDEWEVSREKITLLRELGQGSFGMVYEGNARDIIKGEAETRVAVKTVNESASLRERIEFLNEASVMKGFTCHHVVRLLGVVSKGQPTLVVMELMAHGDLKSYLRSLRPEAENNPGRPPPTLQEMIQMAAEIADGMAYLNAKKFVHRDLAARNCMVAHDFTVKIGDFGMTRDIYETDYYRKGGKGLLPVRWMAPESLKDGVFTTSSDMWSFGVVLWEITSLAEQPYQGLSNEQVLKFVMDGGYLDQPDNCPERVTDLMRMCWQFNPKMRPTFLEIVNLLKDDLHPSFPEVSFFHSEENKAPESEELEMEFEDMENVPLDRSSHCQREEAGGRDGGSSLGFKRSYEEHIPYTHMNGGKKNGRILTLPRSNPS
Chain of Tyrosine-protein kinase ABL1 (P00519 whole entry): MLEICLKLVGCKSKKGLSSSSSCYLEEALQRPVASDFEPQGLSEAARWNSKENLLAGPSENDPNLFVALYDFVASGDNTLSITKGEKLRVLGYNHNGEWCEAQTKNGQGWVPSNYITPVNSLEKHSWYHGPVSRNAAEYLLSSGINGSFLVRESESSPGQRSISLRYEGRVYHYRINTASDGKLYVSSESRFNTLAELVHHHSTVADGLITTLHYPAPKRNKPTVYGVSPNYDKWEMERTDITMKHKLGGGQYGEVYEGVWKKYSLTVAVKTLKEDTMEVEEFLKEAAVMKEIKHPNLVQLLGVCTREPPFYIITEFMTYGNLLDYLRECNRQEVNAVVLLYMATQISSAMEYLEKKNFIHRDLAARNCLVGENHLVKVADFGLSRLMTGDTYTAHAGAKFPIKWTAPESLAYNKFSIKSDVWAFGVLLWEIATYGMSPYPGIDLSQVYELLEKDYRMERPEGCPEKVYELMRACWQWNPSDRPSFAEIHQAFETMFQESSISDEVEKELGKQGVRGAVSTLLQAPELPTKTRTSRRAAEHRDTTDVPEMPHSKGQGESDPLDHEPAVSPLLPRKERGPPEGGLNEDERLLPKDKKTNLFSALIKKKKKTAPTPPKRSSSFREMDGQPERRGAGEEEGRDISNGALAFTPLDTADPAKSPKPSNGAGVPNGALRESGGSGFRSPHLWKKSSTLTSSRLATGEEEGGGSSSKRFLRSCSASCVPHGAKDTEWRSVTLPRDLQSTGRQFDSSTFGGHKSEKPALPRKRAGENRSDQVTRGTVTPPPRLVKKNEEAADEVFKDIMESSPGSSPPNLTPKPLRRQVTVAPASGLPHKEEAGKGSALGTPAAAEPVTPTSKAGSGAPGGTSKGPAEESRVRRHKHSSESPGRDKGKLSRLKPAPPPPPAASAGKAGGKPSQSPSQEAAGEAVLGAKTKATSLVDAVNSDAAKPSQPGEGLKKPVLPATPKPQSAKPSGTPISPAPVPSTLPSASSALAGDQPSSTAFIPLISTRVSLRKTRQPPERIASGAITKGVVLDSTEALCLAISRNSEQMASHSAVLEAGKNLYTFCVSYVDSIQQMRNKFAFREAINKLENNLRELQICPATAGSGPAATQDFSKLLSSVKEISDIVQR
Chain of Tyrosine-protein kinase Fyn (P06241 2-537 limits assumed): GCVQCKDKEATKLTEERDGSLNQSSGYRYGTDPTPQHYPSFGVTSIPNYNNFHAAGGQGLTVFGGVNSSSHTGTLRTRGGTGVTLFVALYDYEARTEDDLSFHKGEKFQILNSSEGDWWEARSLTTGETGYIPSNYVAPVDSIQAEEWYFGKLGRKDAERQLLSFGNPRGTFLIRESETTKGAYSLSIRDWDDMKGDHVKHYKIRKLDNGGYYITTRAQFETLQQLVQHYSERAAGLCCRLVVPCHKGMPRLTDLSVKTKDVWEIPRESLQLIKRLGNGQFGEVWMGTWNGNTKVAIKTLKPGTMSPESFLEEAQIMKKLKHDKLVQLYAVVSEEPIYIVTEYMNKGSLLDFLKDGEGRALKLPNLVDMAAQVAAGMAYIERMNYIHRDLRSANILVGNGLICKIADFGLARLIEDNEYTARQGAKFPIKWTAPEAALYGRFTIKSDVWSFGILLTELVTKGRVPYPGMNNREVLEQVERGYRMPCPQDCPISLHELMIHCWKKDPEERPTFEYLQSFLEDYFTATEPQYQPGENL

Row | Compound | inhibition [1] | inhibition [2] | inhibition [3] | inhibition [4] | inhibition [5] | inhibition [7] | inhibition [8] | inhibition [9] | inhibition [10] | inhibition [11] | inhibition [12] | inhibition [13] | inhibition [14] | inhibition [15] | inhibition [16] | inhibition [17] | inhibition [18] | inhibition [19] | inhibition [20] | inhibition [21] | further results
1 | Nc1n[nH]c2cc(-c3cccs3)[nH]c(=O)c12 | 58% | 67% | 35% | 12% | 15% | 44% | 63% | 69% | 63% | 59% | 58% | 74% | 89% | 15% | 79% | 5% | 21% | 6% | 4% | 63% | inhibition [6]: 5%
2 | Nc1c2cnc(-c3ccccc3)cc2nn1-c1ccccc1 | 1% | 3% | -3% | 2% | 5% | 6% | 19% | 13% | 29% | 7% | 13% | 9% | 4% | 1% | 4% | 3% | 3% | 55% | -1% | -2% | 
3 | O=S(=O)(NCCNC/C=C/c1ccc(Br)cc1)c1cccc2cnccc12 | 41% | 71% |  | 37% |  |  | 8% |  |  |  |  | 18% | 10% |  | 100% |  | 3% | 5% |  |  | 
4 | Cc1cc2[nH]nc(N)c2c(N2CCOCC2)n1 | 1% | 72% | 30% | 5% | 15% | 13% | 24% | 43% | 51% | 23% | 44% | 45% | 73% | 7% | 71% | 7% | 0% | -3% | 17% | 74% | 
5 | Cc1cc2nn(-c3ccccc3)c(N)c2c(N2CCCCC2)n1 | 7% | 10% | 4% | 10% | 4% | -1% | 7% | 7% | 8% | 4% | 12% | 7% | 7% | 6% | 2% | -7% | -2% | 10% | 1% | 10% | inhibition [6]: 5%
6 | Cc1cc2c(c(N)nn2C)c(N2CCCCC2)n1 | 7% | 41% | 23% | 17% | 13% |  | 19% | 8% | 11% | 4% | 6% | 4% | 8% | 1% | 6% | 0% | -2% | 4% | 6% | 7% | inhibition [6]: 16%
7 | Cc1cc2[nH]ncc2c(=O)[nH]1 | 11% | 13% | -3% | 1% | 4% | 2% | 4% | 4% | 5% | 12% | 11% | 5% | 13% | 0% | 8% | 1% | 2% | -5% | 2% | 2% | 
8 | Cc1cc2[nH]nc(N)c2cn1 | 7% | 31% | 11% | 13% | 8% |  | 11% | 3% | 8% | 7% | 6% | 6% | 9% | 4% | 19% | -3% | 5% | 2% | -1% | 13% | inhibition [6]: 25%
